Sampled rows, rich in hits. Any-hit rate of the full collection: about 4.6%.
ALR inh – inhibitors of human ALR sulfhydryl oxidase, primary screen, biochemical, H2O2 detection, HRP-luminol luminescence, single point. FAD-linked sulfhydryl oxidase ALR (Homo sapiens), P55789. purified ALR, DTT oxidation. inhibition, % (no concentration beside the values). 290,000 compounds, 3.8% hits. AID 485317, 2010;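 active = mean replicate inhibition above about 79%, with every replicate also reaching it, limit read from the data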
Target sequence (P55789 whole entry, looked up): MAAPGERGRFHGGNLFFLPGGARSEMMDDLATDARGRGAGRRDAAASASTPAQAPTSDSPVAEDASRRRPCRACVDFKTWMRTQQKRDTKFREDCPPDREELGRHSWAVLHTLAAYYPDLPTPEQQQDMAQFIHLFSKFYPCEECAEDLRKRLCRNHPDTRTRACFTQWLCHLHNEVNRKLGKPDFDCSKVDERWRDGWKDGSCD
HDAC3 inh – HDAC3 deacetylase inhibitors, primary screen, biochemical, fluorescence, cell-free homogeneous; inhibition, % at 8.3 µM; 320,000 compounds, 0.15% hits; recombinant HDAC3, fluorogenic peptide/trypsin coupled; in the data active = inhibition above about 26%, passing the limit was not always enough
Target sequence (O15379 whole entry, looked up): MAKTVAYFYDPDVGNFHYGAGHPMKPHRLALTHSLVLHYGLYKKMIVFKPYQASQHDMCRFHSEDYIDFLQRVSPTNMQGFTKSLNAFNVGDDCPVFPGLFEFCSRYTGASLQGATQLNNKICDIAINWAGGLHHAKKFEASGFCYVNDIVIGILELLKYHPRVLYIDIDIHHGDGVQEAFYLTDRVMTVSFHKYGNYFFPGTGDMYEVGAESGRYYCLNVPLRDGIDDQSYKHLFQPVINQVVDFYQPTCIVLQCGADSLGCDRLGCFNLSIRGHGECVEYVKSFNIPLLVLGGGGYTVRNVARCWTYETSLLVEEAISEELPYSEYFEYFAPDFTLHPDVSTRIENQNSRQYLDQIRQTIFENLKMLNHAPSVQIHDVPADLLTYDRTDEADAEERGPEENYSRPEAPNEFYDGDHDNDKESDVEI
UCH37 inh – inhibitors of human UCH37 deubiquitinase, primary screen, biochemical, Ub-AMC cleavage, fluorescence; Ubiquitin carboxyl-terminal hydrolase isozyme L5 (Homo sapiens), Q9Y5K5; purified proteasome/UCH37; inhibition, % (no concentration beside the values); 330,000 compounds, 0.33% hits; AID 588478, 2011;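 active = mean inhibition over replicate wells above about 20%, limit read from the data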;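 note: 0% = compound-free wells with enzyme and 100% = wells lacking proteasome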
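Signal – fluorescence, ex 355 nm, em 460 nm · System – Proteasome-bound UCH37 · Input – 0.15 nM proteasome as dispensed · Timing – 30 min preincubation with enzyme, 25 min cleavage at room temperature · Read-out basis – percent inhibition of cleavage signal versus uninhibited and no-proteasome wells · Medium – Tris-HCl pH 7.4 with ATP-MgCl2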
FAS TE block – FAS thioesterase domain inhibitors, primary screen, biochemical, fluorescence intensity, uHTS | recombinant FAS-TE, OMFH fluorogenic substrate, fluorescence endpoint | inhibition, % at 15 µM | 360,000 compounds, 0.67% hits;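 active = compounds whose normalised, plate-corrected inhibition of enzyme fluorescence in the single-dose primary screen is 50% or more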;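 note: 0% = DMSO with enzyme and 100% = substrate without enzyme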
M18AAP inhibitor – PfM18AAP inhibitors, malaria aminopeptidase, primary screen, biochemical, QFRET, recombinant enzyme; H-Glu-NHMec fluorogenic cleavage; M18 aspartyl aminopeptidase (Plasmodium falciparum 3D7); inhibition, % at 7.35 µM; 290,000 compounds, 1.2% hits;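 active = inhibition above the campaign mean inhibition over all tested compounds plus 3 SD, cut at about 28% in these data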;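 note: 0% = plate median of test compound wells and 100% = 2 mM ZnCl2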
Rtt109 Vps75 – inhibitors of C. albicans Rtt109/Vps75 HAT, primary screen, biochemical, ThioGlo CoA-SH fluorescence, plate reader; Histone acetyltransferase RTT109 (Candida albicans (strain SC5314 / ATCC MYA-2876)), …; purified Rtt109/Vps75, 4 h; inhibition, % at 34.9 µM; 330,000 compounds, 0.16% hits; AID 540336, 2011;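 active = inhibition of at least 50% in every replicate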
FAS-TE inh conf – FAS thioesterase domain inhibitors, confirmation, biochemical, fluorescence intensity, single concentration; shares compounds with FAS TE block; inhibition, % at 15 µM; recombinant FAS-TE, OMFH fluorogenic substrate; 2,300 compounds, 45% hits;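 active = compounds inhibiting the enzyme by at least 50% at 15 µM in any one of the replicates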;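 note: 0% = enzyme with DMSO only and 100% = wells lacking enzyme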
Numbers without * were called inactive; ? = inconclusive; . = no result shown.

SMILES | ALR inh | HDAC3 inh | UCH37 inh | FAS TE block | M18AAP inhibitor | Rtt109 Vps75 | FAS-TE inh conf
CC(c1ccccc1)n1c(SCC(=O)N2CC(=O)Nc3ccccc32)nc2ccccc2c1=O (stereo unspecified) | -3 | 7 | 3 | 56* | 0 | -3 | 27
COC(=O)C1CCN(C(=O)COC(=O)c2cc([N+](=O)[O-])ccc2N2CCOCC2)CC1 | -3 | -1 | 6 | 69* | . | 6 | 71*
CCCCc1ccc(C(C)=NNC(=O)C2CCCC2)cc1 | . | . | 3 | . | . | . | .
Cc1csc(NC(=O)CCNC(=O)c2ccc([N+](=O)[O-])cc2)n1 | -9 | 4 | -1 | 68* | -1 | 5 | 71*
O=C(CSc1nc2ccccc2c(=O)n1-c1ccc(F)cc1F)Nc1ccc2c(c1)CCC2 | -6 | 8 | 2 | 54* | 4 | 0 | 12
Cc1cccc(NC(=O)c2nc[nH]c2C(=O)N[C@@H](CCCCNC(=O)OC(C)(C)C)C(=O)OC(C)(C)C)c1 | -9 | -7 | 5 | 90* | . | 7 | 55*
CCOC(=O)c1c(NC(C)=O)sc2c(OC)cccc12 | . | 3 | -4 | -1 | -4 | 0 | .
O=C(NN=Cc1ccccc1Cl)C1CC1 | . | . | 0 | . | . | . | .
COc1cc(NC2c3ccccc3C(=O)N2c2ccc(C)cn2)cc(OC)c1OC (stereo unspecified) | 9 | 1 | 0 | 0 | 0 | -3 | .
CCCSc1nnc(NC(=O)CSc2sc3c(O)cc(=O)[nH]c3c2C#N)s1 | ? | 5 | 10 | -4 | 26 | 18 | .
O=C(NN=Cc1ccncc1)c1cccc([N+](=O)[O-])c1 | . | . | -1 | . | . | . | .
CSc1ccc(/C=C2\C(=N)N3N=C(CC(=O)N4CCOCC4)SC3=NC2=O)cc1 | 6 | -6 | 11 | -5 | 5 | 11 | .
CC(C)C[C@H](NC(=O)c1nc[nH]c1C(=O)NC1CCN(C(=O)OC(C)(C)C)CC1)C(=O)OCc1ccccc1 | -1 | 44* | 2 | 58* | -10 | 9 | 61*
Cc1[nH]n(-c2cccc3ccccc23)c(=O)c1C=Nc1sc2c(c1C#N)CCC2 | . | . | 10 | . | . | . | .
COc1ccccc1/C=C(\NC(=O)c1ccc(OC)c(OC)c1)C(=O)Nc1cccc([N+](=O)[O-])c1 | 0 | 0 | 4 | 88* | 3 | -5 | 44*
CCn1cc(C(=O)NCc2ccc(C)cc2)c(=O)c2cc(S(=O)(=O)N(C)C)ccc21 | -3 | -1 | 2 | 56* | -16 | -4 | 62*
CCc1cc(=O)[nH]c(SCc2ccc(C)cc2)n1 | 2 | -1 | 5 | -2 | -3 | -18 | .
Clc1ccc(C=NNc2ncnc3nc[nH]c23)cc1 | . | . | 9 | . | . | . | .
O=C1c2cccc3cccc(c23)C(=O)N1OS(=O)(=O)c1ccc(Cl)cc1 | 25 | -9 | -99 | 52* | 3 | -22 | 14
N#CC(C#N)=c1ccc2c(c1)N1C3=C(CCCC3)CC3CCCCC31N=2 (stereo unspecified) | -5 | -7 | 3 | 51* | -6 | 5 | 18
O=C(NCCc1ccc(C(F)(F)F)cc1)C1COc2ccccc2O1 (stereo unspecified) | -4 | 3 | 5 | 10 | -11 | 1 | .
CCOc1ccc2ccccc2c1C=NNC(=O)CNC(=O)Cc1ccccc1 | . | . | -11 | . | . | . | .
C[C@@H](NC(=O)c1nc[nH]c1C(=O)N[C@@H](Cc1ccccc1)C(=O)OCc1ccccc1)c1ccccc1 | -5 | -4 | 6 | 17 | 3 | -6 | .
CCCc1nn2c(=O)cc(CSCC(=O)Nc3ccc(C)cc3)nc2s1 | 7 | 1 | 2 | -7 | -2 | 6 | .
N#Cc1cccc(-n2c(-c3ccccc3)nnc2-c2ccccc2)c1C#N | 1 | 9 | 3 | 58* | -1 | -1 | 17
SMILES | ALR inh | HDAC3 inh | UCH37 inh | FAS TE block | M18AAP inhibitor | Rtt109 Vps75 | FAS-TE inh conf
C[C@@H]1CCCCO[C@@H](CN(C)Cc2ccccc2)[C@@H](C)CN([C@H](C)CO)C(=O)c2cc(NC(=O)Nc3cccc4ccccc34)ccc2O1 | . | . | . | 52* | . | . | 14
CCC(CC)C1C(C#N)=C(N)Oc2cc(C)oc(=O)c21 (stereo unspecified) | 19 | -3 | 2 | 0 | -4 | -4 | .
CNC(=O)c1ccc(NC(=O)C2CCN(c3ncnc4sc(C)c(C)c34)CC2)cc1 | 0 | 4 | 0 | 0 | 0 | 4 | .
CC1S/C(=N\N=C\c2cccc([N+](=O)[O-])c2)N(C(C)(C)C)C1=O (stereo unspecified) | . | 5 | . | 54* | -14 | 10 | 0
COc1ccc(C=NNC(=O)CCOc2ccccc2C)cc1OC | . | . | 3 | . | . | . | .
CCOc1cc(C(=O)NN=CC2CC=CCC2)cc(OCC)c1OCC (stereo unspecified) | . | . | 5 | . | . | . | .
CCOC(=O)CCSc1nc2c(c(C(F)(F)F)c1C#N)CCC2 | . | -2 | -5 | 71* | -1 | -4 | 65*
O=C(NN=Cc1ccc(Br)o1)c1ccc2c(c1)OCCO2 | . | . | 6 | . | . | . | .
CCOC(=O)Nc1ccc2c(c1)N(C(=O)CCN1CCN(C)CC1)c1ccccc1S2 | 1 | -9 | 5 | -6 | -1 | 6 | .
Cc1cc(C)c(C#N)c(N2CCN(CCOc3ccc(Cl)cc3)CC2)n1 | -3 | 6 | -1 | 50* | -10 | 1 | 33
CCC(=O)N1c2ccc(S(=O)(=O)N3CCN(c4ccc([N+](=O)[O-])cc4)CC3)cc2CC1C (stereo unspecified) | -4 | -4 | 4 | 64* | 1 | 1 | 24
Cc1ccc(C=NNC(=O)Cn2cnc3c2c(=O)n(C)c(=O)n3C)s1 | . | . | 3 | . | . | . | .
CC(CCc1ccccc1)=NNC(=O)C(=O)NC(C)c1ccccc1 (stereo unspecified) | . | . | 3 | . | . | . | .
Cc1cccc([C@@H]2[C@@H]3C(=O)N(Cc4ccccc4)C(=O)[C@@H]3[C@]3(Cc4ccc(Cl)cc4)C(=O)N(c4cccc(Br)c4)C(=O)N23)c1 | . | 2 | 3 | 91* | 1 | -6 | 23
COc1cc(C=NN=Cc2c[nH]c(=O)c(C#N)c2Nc2ccccc2)ccc1O | . | . | 4 | . | . | . | .
CCCC(C)C1c2c(c(C)c(C)oc2=O)Oc2c(C)c(C)oc(=O)c21 (stereo unspecified) | 1 | 2 | 2 | 59* | . | 4 | 56*
Cc1cn(C2OC(COC(=O)c3ccccc3)C(OC(=O)c3ccccc3)C2OC(=O)c2ccccc2)c(=O)[nH]c1=O (stereo unspecified) | . | . | 2 | 87* | 8 | -5 | 5
CCOC1=C2CN(S(=O)(=O)c3ccc(C)cc3)[C@H](c3cccc(Cl)c3)C[C@H]2[C@H]2C(=O)N(c3ccccc3)C(=O)[C@H]2C1 | . | . | . | 81* | . | . | 19

Screening results as filed in PubChem.
